A short description of assay [1]: Cytotoxicity against human GM00637 cells assessed as reduction in mean cell viability after 72 hrs by MTT assay. Type of assay: cell-based. Conditions: GM00637, 72 h. The method, boiled down:
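SV40-transformed normal skin fibroblasts (GM00637) in MEM Eagle–Earle BSS with 15% heat-inactivated FBS, 2 mM L-glutamine, 2× amino acids and vitamins. Seeded at 10,000 cells/well and left 24 h to adhere. Ethanol-delivered compound (1% final) for 72 h at 37 °C, 5% CO₂. MTT formazan in DMSO read at 550/690 nm. Viability relative to vehicle; IC₅₀ by nonlinear regression.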
For orientation: Tetrazolium dyes change colour on reduction, which living cells bring about.

The next assay relates to DU-145. Description: Cytotoxicity against human DU145 cells assessed as reduction in mean cell viability after 72 hrs by MTT assay. The assay is classed as functional, cell-based. As to conditions: DU-145, 72 h. The method, boiled down: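 DU-145 prostate cells in RPMI-1640 with 10% heat-inactivated FBS, penicillin–streptomycin and 2 mM L-glutamine. Seeded at 2000 cells/well and left 24 h to adhere. Compound added in ethanol (1% final) for 72 h at 37 °C, 5% CO₂, with ethanol-only controls. Formazan dissolved in DMSO and read at 550 nm (690 nm reference). IC₅₀ derived by nonlinear regression of viability versus vehicle.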

The test system of a further assay is HeLa. In words: Cytotoxicity against human HeLa cells assessed as reduction in mean cell viability after 72 hrs by MTT assay. Type of assay: functional, cell-based. The method, boiled down:
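HeLa-CCL-2 cells in DMEM with 10% heat-inactivated FBS, 2 mM L-glutamine and nonessential amino acids. Plated at 1000 cells/well with 24 h adherence. Treated in ethanol (1% final) for 72 h at 37 °C under 5% CO₂, with ethanol controls. Absorbance of DMSO-dissolved formazan at 550 nm, 690 nm reference. IC₅₀ by nonlinear regression of percent viability.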

This note sets out measurements from ChEMBL document CHEMBL2021842, “COMPARE analysis of the toxicity of an iminoquinone derivative of the imidazo[5,4-f]benzimidazoles with NAD(P)H:quinone oxidoreductase 1 (NQO1) activity and computational docking of quinones as NQO1 substrates” (Bioorg Med Chem, 2012).

One may read the IC50 as the concentration at which inhibition is half-maximal.

SMILES strings stand for the structures.

For `CCCCn1cnc2c1C(=O)c1ncn(CCCC)c1C2=O`, the IC50 in assay [1] turned out to be 1050 nM; in the assay with DU-145, 1340 nM; with HeLa, 440 nM.
